Test results from ChEMBL document CHEMBL1125321, “Synthesis and biological activity of 13-epi-avermectins: potent anthelmintic agents with an increased margin of safety” (J Med Chem, 1992).

Experiments:
Artemia salina = test: Compound is evaluated in vitro for brine shrimp (Artemia salina) activity.; format: functional
Cooperia [1] = test: Compound is evaluated in vivo for anthelmintic activity against Cooperia species (C. species) parasite in sheep; activity at 0.1 mg/kg; format: functional
In short: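 Sheep with patent nematode infections, randomly assigned to treatment or control; one sheep per compound, two vehicle-only controls. Single oral dose of 0.1 mg/kg. Necropsy 7 days after dosing to count residual worm burdens. Efficacy is % reduction from control, scored 0 = <50%, 1 = 51–75%, 2 = 76–95%, 3 = >95%.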

Haemonchus contortus = test: Compound is evaluated in vivo for anthelmintic activity against Haemonchus contortus (H.c) parasite in sheep; activity at 0.1 mg/kg; format: functional
In short: (§1)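 Sheep with patent infections randomly assigned; one sheep per compound, two vehicle-only controls. Single oral dose 0.1 mg/kg. Necropsy 7 days post-dose, residual worm burdens counted. Efficacy as % reduction from control, scored 0 = <50%, 1 = 51-75%, 2 = 76-95%, 3 = >95%.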

[2] = Compound is evaluated for acute toxicity in mice; format: organism-based; conditions: mouse, in vivo
In short: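 Male CD-1 mice, groups of five per dose randomly allocated; several doses given orally in vehicle by calibrated syringe with blunt-tipped needle. Deaths counted 7 days after dosing; estimated LD50 derived by the method of dose-pair responses.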

[3] = system: Oesophagostomum columbianum; test: Compound is evaluated in vivo for anthelmintic activity against Oesophagostomum columbianum (Oe. c) parasite in sheep; activity at 0.1 mg/kg; format: functional; in short: as §1
[4] = system: Teladorsagia circumcincta; test: Compound is evaluated in vivo for anthelmintic activity against Ostertagia circumcincta (Os. c) parasite in sheep; activity at 0.1 mg/kg; format: functional; in short: as §1
Trichostrongylus axei = test: Compound is evaluated in vivo for anthelmintic activity against Trichostrongylus axei (T.a) parasite in sheep; activity at 0.1 mg/kg; format: functional; in short: as §1
[5] = system: Trichostrongylus colubriformis; test: Compound is evaluated in vivo for anthelmintic activity against Trichostrongylus colubriformis (T.c) parasite in sheep; activity at 0.1 mg/kg; format: functional; in short: as §1
Cooperia [6] = test: Compound is evaluated in vivo for anthelmintic activity against Cooperia species (C. species) parasite in sheep; activity at 0.1 mg/kg; value ranges from 76-95%; format: functional; in short: as §1

Row | SMILES | IC100 (Artemia salina) [ng/mL] | Activity (Cooperia [1]) [%] | Activity (Haemonchus contortus) [%] | LD50 [2] [mg/kg] | Activity [3] [%] | Activity [4] [%] | Activity (Trichostrongylus axei) [%] | Activity [5] [%] | Activity (Cooperia [6]) [%]
1 | CC[C@H](C)[C@H]1O[C@@]2(C[C@@H]3C[C@@H](C/C=C(\C)[C@H](O[C@@H]4C[C@H](OC)C(O[C@H]5C[C@H](OC)[C@@H](O)[C@H](C)O5)[C@H](C)O4)[C@@H](C)/C=C/C=C4\CO[C@@H]5[C@H](O)C(C)=C[C@@H](C(=O)O3)[C@]45O)O2)C[C@H](O)[C@@H]1C (some centres undefined) | 20850 | – | – | – | – | – | – | – | –
2 | CC[C@H](C)[C@H]1O[C@]2(C=C[C@@H]1C)C[C@@H]1C[C@@H](C/C=C(\C)[C@H](O[C@@H]3C[C@H](OC)C(O[C@H]4C[C@H](OC)[C@@H](O)[C@H](C)O4)[C@H](C)O3)[C@@H](C)/C=C/C=C3\CO[C@@H]4[C@H](O)C(C)=C[C@@H](C(=O)O1)[C@]34O)O2 (some centres undefined) | 10415 | – | – | – | – | – | – | – | –
3 | CC[C@H](C)[C@H]1O[C@@]2(C[C@@H]3C[C@@H](C/C=C(\C)[C@H](O[C@H]4C[C@H](OC)C(O[C@H]5C[C@H](OC)[C@@H](O)[C@H](C)O5)[C@H](C)O4)[C@@H](C)/C=C/C=C4\CO[C@@H]5[C@H](O)C(C)=C[C@@H](C(=O)O3)[C@]45O)O2)C[C@H](O)[C@@H]1C (some centres undefined) | 650 | >95 | >95 | 540 | >95 | >95 | >95 | >95 | –
4 | CC[C@H](C)[C@H]1O[C@]2(C=C[C@@H]1C)C[C@@H]1C[C@@H](C/C=C(\C)[C@H](O[C@H]3C[C@H](OC)C(O[C@H]4C[C@H](OC)[C@@H](O)[C@H](C)O4)[C@H](C)O3)[C@@H](C)/C=C/C=C3\CO[C@@H]4[C@H](O)C(C)=C[C@@H](C(=O)O1)[C@]34O)O2 (some centres undefined) | 870 | – | >95 | 160 | >95 | >95 | >95 | >95 | 76
5 | CC[C@H](C)[C@H]1O[C@]2(C=C[C@@H]1C)C[C@@H]1C[C@@H](C/C=C(\C)[C@@H](O[C@H]3C[C@H](OC)[C@@H](O[C@H]4C[C@H](OC)[C@@H](O)[C@H](C)O4)[C@H](C)O3)[C@@H](C)/C=C/C=C3\CO[C@@H]4[C@H](O)C(C)=C[C@@H](C(=O)O1)[C@]34O)O2 [ABAMECTIN COMPONENT B1A] | 356 | – | – | 19 | – | – | – | – | –
6 | CCC(C)C1O[C@]2(C=C[C@@H]1C)C[C@@H]1CC(C/C=C(\C)[C@@H](OC3C[C@H](OC)[C@@H](OC4C[C@H](OC)[C@@H](O)[C@H](C)O4)[C@H](C)O3)[C@@H](C)/C=C/C=C3\COC4[C@H](O)C(C)=CC(C(=O)O1)[C@]34O)O2 (some centres undefined) [AVERMECTIN B1A] | – | >95 | >95 | – | >95 | >95 | >95 | >95 | –
7 | COC1CC(OC2C(C)OC(O[C@@H]3/C(C)=C/C[C@@H]4C[C@@H](C[C@]5(CC(O)[C@H](C)[C@@H](C(C)C)O5)O4)OC(=O)[C@@H]4C=C(C)[C@@H](O)[C@H]5OC/C(=C\C=C\[C@@H]3C)[C@]54O)CC2OC)OC(C)C1O (some centres undefined) [AVERMECTIN B2] | 220 | >95 | >95 | 50 | >95 | >95 | >95 | >95 | –
